# Screens as filed in PubChem.
# TRPML3 agonist: human mucolipin-3 channel agonism; Q8TDD5; HEK293 TRPML3-YFP, Fluo-8 calcium fluorescence; 100% = the carbachol control signal; activation, % at 3 µM; 220,000 tested, 0.29% active;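 active means activation above its plate's cutoff, the mean activation of the plate's test wells plus 3 SD, cut at about 12% in these data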;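 further: 0% = DMSO only wells and 100% = carbachol wells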
# Target sequence (Q8TDD5 whole entry, looked up): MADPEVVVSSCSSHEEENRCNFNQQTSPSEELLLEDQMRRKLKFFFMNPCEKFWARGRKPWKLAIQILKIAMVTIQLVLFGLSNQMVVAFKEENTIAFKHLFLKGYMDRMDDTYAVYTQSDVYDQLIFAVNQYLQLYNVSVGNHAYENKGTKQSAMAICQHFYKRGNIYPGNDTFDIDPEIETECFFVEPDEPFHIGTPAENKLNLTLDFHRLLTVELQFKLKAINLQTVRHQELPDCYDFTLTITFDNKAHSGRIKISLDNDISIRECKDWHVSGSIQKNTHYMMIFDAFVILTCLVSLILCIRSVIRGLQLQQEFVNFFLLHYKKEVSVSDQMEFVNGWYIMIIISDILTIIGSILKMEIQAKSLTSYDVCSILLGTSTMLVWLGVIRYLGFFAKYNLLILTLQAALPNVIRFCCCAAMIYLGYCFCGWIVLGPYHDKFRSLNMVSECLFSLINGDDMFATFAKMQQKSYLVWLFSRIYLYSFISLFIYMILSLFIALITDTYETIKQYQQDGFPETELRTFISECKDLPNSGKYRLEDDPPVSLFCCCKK
#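 Material: TRPML3-YFP stable HEK293 cells | Dosing: One concentration, 3 µM nominal, 0.3% DMSO | Timing: 125 s total fluorescence read per well | Technique: Fluo-8 calcium dye fluorescence, ex 470-495, em 515-575 nm | Measure: Percent activation from peak-to-basal fluorescence ratio, scaled between DMSO and carbachol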
# V1R ag counter: counter-screen for oxytocin receptor agonists: human V1a receptor agonists; P37288; CHO-V1R cells, Fluo-8 calcium fluorescence, agonist mode; 0% DMSO, 100% 3 nM vasopressin; activation, % at 3 µM; 320,000 tested, 0.25% active; AID 2797;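 active means activation above the mean activation of all tested compounds plus 3 SD, per screening run, cut at about 20% in these data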;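 further: signal is peak over basal fluorescence ratio across a 100 second FLIPR read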
# TRPN1 ag: activates the zebrafish TRPN1 channel. HEK293 zebrafish TRPN1-YFP, Fluo-8 calcium fluorescence; 100% = response to 87 µM carbachol. activation, % at 3 µM. 220,000 tested, 0.18% active. AID 1424;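 active means activation above its plate's cutoff, the mean activation of test wells on that plate plus 3 SD, cut at about 19% in these data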;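 further: 0% = DMSO alone and 100% = 87 µM carbachol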
#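 Assay system: Zebrafish TRPN1-YFP in HEK293 cells | Incubation: Dye loading 1 h at 37 °C, then 30 min room temperature | Measured by: Kinetic Fluo-8 fluorescence, ex 470-495, em 515-575 nm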
# OXTR ag: human OXTR agonism | P30559 | CHO-OTR cells, Fluo-8 calcium fluorescence; normalized: DMSO 0%, oxytocin 100% | activation, % at 3 µM | 320,000 tested, 0.32% active | AID 2435;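 active means activation above the mean of all tested compounds plus 3 SD, cutoff set per screening run, cut at about 20% in these data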;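 further: peak over basal fluorescence ratio from a 100 s FLIPR kinetic read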
# OXTR potentiator: potentiates the human oxytocin receptor response | AID 2445 | CHO-OTR cells, Fluo-8 calcium fluorescence, potentiator mode; 0% = oxytocin EC15, 100% = EC100 | 320,000 tested, 0.061% active | activation, % at 3 µM | P30559;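 active means activation above that plate's cutoff, the mean activation of tested compounds plus 3 SD, cut at about 6.6% in these data, passing the limit was not always enough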;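 further: 100% uses oxytocin at 75 nM as the full agonist control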
#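 Material: human OTR in CHO cells. Compound: 3.0 µM, one dose. Timing: compound 6 min at room temperature before oxytocin, 100 s read. Evaluation: % activation of max/min ratio relative to oxytocin controls. Replication: single well per compound, singlicate. Signal: Fluo-8 calcium dye fluorescence.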
# The depositor's hits bear a star; · = not tested or not shown; + = active, no number. An excerpt weighted towards active compounds, which were near 0.58% of everything screened.
SMILES,TRPML3 agonist,V1R ag counter,TRPN1 ag,OXTR ag,OXTR potentiator
O=c1ccc2c(-c3ccccc3)c3ccc(O)cc3oc-2c1,·,+,·,849.7*,-24.5
Cc1nn(C(C)C(=O)NC2CCC(C)CC2)c(=O)c2nn(-c3ccccc3)c(C)c12 (stereo unspecified),·,0.9,·,-0.8,1.6
CCOC(=O)NC(=O)/C(C#N)=C\Nc1sccc1C(=O)OC,18.3*,52.6*,22.0*,56.9*,-7.7
COc1cc(C2C(C#N)=C(C)NC(C)=C2C#N)cc(OC)c1OC,-0.2,0.4,0.9,0.6,-7.7
Cc1cc2c(cc1S(=O)(=O)CCC(=O)NC1CCCCC1C)OCC(=O)N2 (stereo unspecified),·,1.6,·,0.7,-0.6
O=C(O)c1ccc(OCC(O)Cn2c3ccccc3c3ccccc32)cc1 (stereo unspecified),1.1,43.6*,0.9,21.6*,-8.1
Cc1cc(/C=C2\C(=N)N3N=C(C(C)C)SC3=NC2=O)c(C)n1Cc1ccccc1,2.8,43.9*,9.6,47.7*,-22.0
CCN(CC)c1ccc(/C=C(\C#N)C(=O)c2ccc(Br)cc2)cc1,5.6,69.9*,10.4,133.0*,-11.1
O=C1c2cccc3c(O)ccc(c23)C(=O)N1c1ccc(Cl)cc1,·,183.7*,·,186.2*,-26.9
COc1cc(OC)c(-c2c3cc(O)c(=O)cc-3oc3cc(O)c(O)cc23)cc1OC,206.0*,389.2*,291.0*,389.9*,-11.9
CN(CC(=O)Nc1ccc(Cl)c(C(F)(F)F)c1)C(=O)c1cccc2cccnc12,·,8.2,·,8.7,-8.5
O=c1c(O)c(-c2cccs2)oc2ccccc12,16.1*,58.8*,25.8*,34.8*,-9.1
O=C(COC(=O)c1ccccc1NC(=O)c1ccco1)NC1CCCCC1,0.3,-0.4,-0.4,-1.0,-15.2
CCN(Cc1ccccc1)C(=O)c1oc2ccc(S(=O)(=O)N3CCOCC3)cc2c1C,·,6.0,·,0.8,0.3
COC(=O)C1=C(C)N(Cc2ccccc2)C(=NCC(C)C)N[C@H]1c1cccc(F)c1,·,22.9*,·,30.7*,-11.4
O=C1c2ccccc2C(=O)N1c1ccc(Cl)cc1,0.2,-0.3,-1.8,-2.4,-8.9
O=C(NC(Nc1nc2ccc([N+](=O)[O-])cc2s1)(C(F)(F)F)C(F)(F)F)c1ccccc1Cl,23.4*,4.7,22.8*,2.1,-10.5
CN1C(=CC=C2C=C(I)C(=O)C(I)=C2)C(C)(C)c2ccccc21,2.3,·,7.7,·,·
COc1cc(/C=C/C(=O)O)ccc1O,·,0.1,·,1.0,-1.6
CC(=O)Nc1ccc(/C=N/N2C(=O)NC(C)(c3ccc(OC(F)F)cc3)C2=O)cc1 (stereo unspecified),4.4,38.5*,17.8,55.2*,-18.6
Cc1ccccc1-n1c(O)c(/C=C/C=Nc2ccccc2)c(=O)[nH]c1=O,9.3,29.7*,13.3,47.2*,-15.1
CCCC(=O)Nc1cc(S(=O)(=O)N2CCCCC2)ccc1N1CCOCC1,·,0.3,·,0.9,0.4
Cc1cc(C)c(NC(=O)COC(=O)Cc2cccs2)c(C)c1,·,-0.3,·,-0.6,-4.5
COc1ccccc1CNC(=O)COc1cc2c(c3oc(=O)cc(C)c13)CCC(C)(C)O2,·,-0.9,·,-1.1,-4.2
CCOc1cc(CNCCc2ccc(S(N)(=O)=O)cc2)ccc1OCc1ccc(Cl)cc1,5.9,27.2*,6.9,37.0*,-23.1
SMILES,TRPML3 agonist,V1R ag counter,TRPN1 ag,OXTR ag,OXTR potentiator
COc1cc(Nc2cc(C)nc3ncnn23)cc(OC)c1OC,0.3,0.5,0.0,0.8,6.3
CN1CCN(c2ccc(C(F)(F)F)cc2NC(=O)Nc2ccccc2)CC1,·,32.5*,·,34.4*,-24.4
O=C(NCc1ccco1)c1cccc2c1C(=O)c1ccc(N3CCC(Cc4ccccc4)CC3)cc1S2(=O)=O,·,13.1,·,15.3,-10.2
CCOC(=O)C1CCCN(C2=NC(=O)/C(=C/c3ccc(OC)cc3)S2)C1 (stereo unspecified),·,0.9,·,-1.7,-1.5
COc1ccc2cc(S(=O)(=O)N3CCCCCC3)ccc2c1,2.0,0.2,-0.9,-1.4,-11.6
Cn1c(N)c(-c2ccccc2)c2ccc([N+](=O)[O-])cc2c1=O,·,51.2*,·,45.7*,-17.5
O=[N+]([O-])c1ccc(N/N=C/c2c[nH]c3ccccc23)cc1,9.2,23.6*,9.8,25.2*,-20.6
CCOc1ccc(S(=O)(=O)Nc2nc3ccccc3nc2-n2ccc(=NC(=O)c3ccccc3C)cc2)cc1,13.5*,3.8,37.3*,1.2,-5.7
COc1ccc(C(=O)NCC(=O)N/N=C(\C)c2ccco2)cc1OC,0.3,0.9,0.7,0.0,-1.9
COC(=O)CSc1nc(-c2ccc(F)cc2)cc(C(F)(F)F)n1,0.3,-1.4,-0.7,-2.2,-1.3
CCOC(=O)[C@@H]1[C@H]2COc3ccccc3[C@H]2N2C(=O)N(c3ccc(Cl)cc3)C(=O)[C@]12C,·,0.8,·,-0.6,2.3
CN(C)c1ccc(/C=C/C(=O)c2ccc3c(c2)OCO3)cc1,·,77.0*,·,75.1*,-11.9
Cc1nc(NC(=O)c2ccccc2O)sc1C,·,1.2,·,1.2,-6.1
CC(C)(C)c1cc(CCC(=O)NNC(=S)NC(=O)c2ccccc2)cc(C(C)(C)C)c1O,0.5,30.7*,0.4,57.7*,-19.2
CC1(c2ccc(OC(F)F)cc2)NC(=O)N(CC(=O)Nc2ccc3c(c2)OCO3)C1=O (stereo unspecified),26.4*,45.4*,30.2*,39.2*,-9.8
CC(C)c1c(C(=O)N/N=C/c2ccc(C(F)(F)F)cc2)nnn1-c1nonc1N,·,78.9*,·,66.0*,-8.0
COc1ccc(OCC(=O)Nc2cccc(S(=O)(=O)N(C)c3ccccc3)c2)c([N+](=O)[O-])c1,·,-0.5,·,0.9,-2.5
COc1cc(/C=C(\C#N)c2nc3ccccc3o2)ccc1O,16.0*,23.9*,65.5*,29.7*,-32.5
CCN(CC)c1ccc2c(Cl)c(Br)c(=O)oc2c1,1.1,85.3*,2.5,62.5*,-21.6
COc1ccc(C(=O)NC(=S)NNC(=O)c2cccc(C)c2)cc1,·,94.7*,·,69.9*,-19.3
O=C(NCc1ccco1)c1sc(=S)n2c1[nH]c(=O)c1ccccc12,1.3,21.1*,3.4,24.2*,-11.2
COC(=O)c1sc(-c2ccc(Cl)cc2)cc1NC(=O)/C=C/C(=O)O,0.4,15.4,1.6,21.8*,-17.4
